Dyrk1A ADPGlo: inhibitors of rat Dyrk1A kinase | 310,000 tested, 0.43% active | inhibition, % at 12.5 µM | AID 504441 | ADP-Glo luminescence, NFATc1 peptide; in the data active = inhibition above about 50%
CDK5 inh: inhibitors of human CDK5/p35 kinase | Recombinant CDK5/p35, ADP-Glo luminescence, 60 min | inhibition, % at 10 µM | 330,000 tested, 0.01% active | Q00535+Q15078;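 active = highest replicate inhibition of at least 50% and at least 75% of replicates reaching 50%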
CAL PDZ FP-1: inhibitors of human CAL PDZ peptide binding; inhibition, % at 24.9 µM; Q9HD26; AID 602252; purified CAL PDZ, TMR-peptide fluorescence polarization, 1 h; 300,000 tested, 0.92% active;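 active = mean inhibition of at least 30% with at least half of replicates also reaching 30%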
CAL PDZ FP-2: human CAL PDZ-peptide interaction inhibition; Q9HD26; purified CAL PDZ, TMR-peptide fluorescence polarization, 1 h; inhibition, % at 20 µM; 330,000 tested, 0.02% active; AID 504414;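 active = highest replicate inhibition of at least 40%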
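Assay system – tagged CAL PDZ protein CerCALP, purified · Timing – 1 h at RT · Compound – single point, 20 µM · Measured by – fluorescence polarization from S- and P-plane intensities, G-factor corrected · Evaluation – inhibition from polarization loss · Probe or stimulus – TMR reporter peptide T*-PRC34 · Buffer or medium – pH 7.4 phosphate-saline buffer, reducing agent, detergent, IgG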
dFosB act: enhances mouse delta FosB homodimer DNA binding; AID 493131; purified delta FosB, TAMRA-CDK5 oligo fluorescence polarization; percent of positive-control signal above neutral wells; P13346; activation, % at 25 µM; 340,000 tested, 0.99% active;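 active = mean activation above about 17%, with every replicate also reaching it, limit read from the data, passing the limit was not always enough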
Rtt109 HAT inh: blocks Candida albicans Rtt109/Vps75 acetyltransferase activity | AID 540336 | 330,000 tested, 0.16% active | Q5AAJ8 | purified Rtt109/Vps75, ThioGlo CoA-SH fluorescence, 4 h | inhibition, % at 34.9 µM;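 active = inhibition of at least 50% in every replicate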
Target sequence (Q5AAJ8 whole entry, looked up): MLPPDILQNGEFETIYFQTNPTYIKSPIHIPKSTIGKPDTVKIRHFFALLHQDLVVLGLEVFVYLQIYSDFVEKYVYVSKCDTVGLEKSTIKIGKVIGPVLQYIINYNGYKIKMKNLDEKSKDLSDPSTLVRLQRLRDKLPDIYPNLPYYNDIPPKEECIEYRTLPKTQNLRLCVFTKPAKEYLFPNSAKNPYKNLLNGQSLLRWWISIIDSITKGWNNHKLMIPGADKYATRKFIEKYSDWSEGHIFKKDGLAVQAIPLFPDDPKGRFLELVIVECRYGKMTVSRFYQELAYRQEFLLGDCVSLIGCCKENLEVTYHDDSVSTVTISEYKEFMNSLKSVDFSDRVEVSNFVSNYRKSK
Each line names hits and unclear results; the compound was inactive in the other large screens. Shown are actives, neighbours in structure and some others; about 2.2% of the full set was active somewhere.

CCn1ccnc1CNCc1cn(-c2cc(C)ccc2C)nc1-c1ccccc1	none (no result: Rtt109 HAT inh)
CCCC(=O)Nc1ccc(C(=O)NNC(=O)c2cccs2)cc1	none
NNC(=O)c1[nH]c2ccc([N+](=O)[O-])cc2c1-c1ccccc1	none
Cc1ccc2nc(C(F)(F)F)c(C#N)c(N)c2c1	CDK5 inh 95.4 (no result: CAL PDZ FP-1)
COc1cc(NC(=O)COc2c(C)cc(C)cc2[N+](=O)[O-])c(OC)cc1Cl	Rtt109 HAT inh 51.6
O=C(Nc1ccc(F)cc1)Nc1ccc(S(=O)(=O)N2CCCC2)cc1	none
CCN1/C(=C/c2ccc3cc(C)ccc3[n+]2C)Sc2ccc3sccc3c21	dFosB act inconclusive
NC(=S)NNc1cc(Cl)cc(Cl)c1	CAL PDZ FP-1 97.0 (no result: CAL PDZ FP-2)
Cc1cnc(NC(=O)c2ccc(OCC3CCCO3)cc2)s1 (stereo not given)	none (no result: Dyrk1A ADPGlo, dFosB act)
CS(=O)(=O)N1CCC(C(=O)Nc2ccc3c(c2)OCCO3)CC1	none (no result: Rtt109 HAT inh)
Cc1c2cc[n+](CCN3CCCCC3)cc2c(C)c2c1[nH]c1ccc(O)cc12	dFosB act 89
O=C(CSc1nnc(CNC(=O)c2ccco2)o1)Nc1ccc(F)cc1	CAL PDZ FP-1 57
O=C(CCCCCN1C(=O)c2ccccc2C1=O)Nc1ccccc1	none
Oc1c(I)cc(Cl)c2cccnc12	none
CCNC(=S)NNC(=O)CC(C)C	CAL PDZ FP-1 36.1
Cn1nc(C(F)(F)F)c(CNC(=O)C(C)(C)CCl)c1N1CCOCC1	none
CC1CC(O)C(C)CN1 (stereo not given)	none (no result: CAL PDZ FP-1)
Cc1ccc(/C(N)=N/OC(=O)N2c3ccccc3Sc3ccccc32)cc1	CAL PDZ FP-1 81
Cc1ccc(-c2nc(SCC(=O)c3c(N)n(C4CC4)c(=O)[nH]c3=O)n[nH]2)cc1	none (no result: Dyrk1A ADPGlo)
CCN(C(=O)COC(=O)c1ccc([N+](=O)[O-])o1)C1CCCCC1	CAL PDZ FP-1 125 (no result: Dyrk1A ADPGlo)
O=C(/C=C/c1ccc(S(=O)(=O)NCc2ccco2)cc1)N1CCN(c2ccccc2)CC1	none
CC(C)CNC(=S)NNC(=O)CC(C)O (stereo not given)	CAL PDZ FP-1 77.0
Cc1ccc(/C=C\c2nccc3c2[nH]c2ccccc23)cc1	dFosB act 42 (no result: Dyrk1A ADPGlo)
Cc1cc(C)c(-n2nnnc2SCC(=O)c2cccs2)c(C)c1	Rtt109 HAT inh 60.2
CCOc1ccc(OCCC(=O)OCC(=O)NC2CCCCC2)cc1	none
COc1cccc(C(=O)Nc2cccc3c2ccc2cccn23)c1	none (no result: Dyrk1A ADPGlo)
Cc1nonc1OCCn1c([N+](=O)[O-])cnc1C	Rtt109 HAT inh 53
CN(CCc1cn[nH]c1)Cc1nc(Cc2ccccc2)no1	none
CC(=O)OCCCNc1cc(Sc2nc3ccccc3s2)c2nonc2c1[N+](=O)[O-]	none (no result: CAL PDZ FP-1)
COC(=O)c1cccc(N2C(=O)C(Cl)=C(N3CCOCC3)C2=O)c1	Rtt109 HAT inh 115.2
Cc1cccc(CS(=O)(=O)Cc2ccc(C(=O)O)o2)c1	CAL PDZ FP-1 74.6
COc1ccc(NC(=O)Nc2cccc3ccccc23)cc1S(N)(=O)=O	none
CC1CCc2c(sc3nc(CSc4nnnn4C)[nH]c(=O)c23)C1 (stereo not given)	CAL PDZ FP-1 60
COc1ccc(-n2sc3ccc(F)cc3c2=O)cc1	Rtt109 HAT inh 159.2
O=C(NC(=S)Nc1ccc(S(=O)(=O)Nc2nccs2)cc1)c1ccc(F)cc1	CAL PDZ FP-1 54 (no result: Dyrk1A ADPGlo)
CCN(CC)C(=O)COc1ccc(N(C)S(=O)(=O)c2ccc(NC(C)=O)cc2)cc1	CAL PDZ FP-1 71.3
COC(=O)N/N=C/C1=CCC2CC1C2(C)C (stereo not given)	none (no result: CAL PDZ FP-1)
COc1ccccc1CC(=O)Nc1cccc(C)n1	CAL PDZ FP-1 58 (no result: Dyrk1A ADPGlo)
COc1ccc2c(Cl)c(C(=O)NN)sc2c1	none
CCCN(c1ccc(OCC)cc1)S(=O)(=O)c1ccc2c(c1)NC(=O)CO2	none
Cc1cc(C)c2sc(C)[n+](CCCS(=O)(=O)[O-])c2c1	Rtt109 HAT inh 90.1
O=C(Nc1ccc(N2CCN(C(=O)c3ccco3)CC2)cc1)c1cc(Br)ccc1Cl	CAL PDZ FP-1 49
CC(C)(C)n1ncc2c(=O)n(Cc3ccc(Cl)c(Cl)c3)cnc21	CAL PDZ FP-1 82
NC(=O)c1cc(Cc2ccccc2)sc1NC(=O)c1ccco1	dFosB act 75
COc1ccc(CC(=O)Nc2c(C(=O)N3CCN(c4ncccn4)CC3)oc3ccccc23)cc1	CAL PDZ FP-1 42.9
CN(C)CCOC(=O)c1ccc2[nH]c3c(c2c1)CSCC3	dFosB act 28
Cn1c(SCC(=O)NC2CCCCC2)nnc1-c1cccnc1	Rtt109 HAT inh 54
COc1cccc(N2CCN(C(=O)c3ccccc3SCC(=O)NCc3ccco3)CC2)c1	none (no result: Dyrk1A ADPGlo)
CCCCNCC1C(Oc2ccc(Cl)cc2)C(=O)N1c1ccccc1C (stereo not given)	none (no result: Rtt109 HAT inh)
Cc1ccc(OCC(=O)N2CCN(C(=O)c3ccco3)CC2)cc1	none (no result: Dyrk1A ADPGlo)
CCCCN1/C(=C/c2ccc3ccccc3[n+]2CC)Sc2ccccc21	dFosB act 27
CN1/C(=C/c2cc[n+](C)c3ccccc23)C=Cc2ccccc21	dFosB act 51
CCCCNCc1cc(OCC)c(OCC(N)=O)cc1Br	CAL PDZ FP-1 38
CSCCC(NC(=O)COc1ccccc1)C(=O)NCCOc1ccc(C)cc1 (stereo not given)	none
CCOc1ccc2[nH]cc(C(=O)N3CCN(C4CCCCC4)CC3)c(=O)c2c1	none
Clc1ccc2c(N/N=C/c3ccc(Br)cc3)ccnc2c1	dFosB act 34
O=C(Nc1ccnc(=O)[nH]1)c1sc2ccccc2c1Cl	none
CCOc1ccccc1C(=O)N[C@H](C(=O)OCc1cc([N+](=O)[O-])cc2c1OCOC2)C(C)C	none (no result: Dyrk1A ADPGlo)
COc1ccc(CCN2C(=S)NC3CC2(C)Oc2ccc([N+](=O)[O-])cc23)cc1OC (stereo not given)	none (no result: Dyrk1A ADPGlo, Rtt109 HAT inh)
O=C(COC(=O)COc1ccccc1)NCc1ccc2c(c1)OCO2	none (no result: CAL PDZ FP-1)

Compound activity as filed in PubChem.
